Experimental data reported in ChEMBL document CHEMBL2346643, “Semisynthetic studies identify mitochondria poisons from botanical dietary supplements--geranyloxycoumarins from Aegle marmelos” (Bioorg Med Chem, 2013).
The source made the active and inactive calls. The calls are words filed in the database; no cut-off is given here.

Key:
T47D [1] = assay: Antiproliferative activity against human T47D cells at 1 to 10 uM after 48 hrs by SRB assay; assay type: functional, cell-based
In short: (§1)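 T47D or MDA-MB-231 breast tumor cells were exposed to 1, 3, 10 and 30 μM for 48 h or 144 h (6 d). For the 6 d exposure, medium was replaced after 3 days with fresh medium containing compound. Stocks were 4 mM in 2-propanol, with final solvent below 0.75%. Viability was measured by sulforhodamine B and expressed as % inhibition of the untreated control: [1−(OD treated/OD control)]×100.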

MDA-MB-231 [2] = assay: Antiproliferative activity against human MDA-MB-231 cells at 1 to 10 uM after 48 hrs by SRB assay; assay type: functional, cell-based; in short: as §1
T47D [3] = assay: Inhibition of mitochondrial ETC complex 1 in human T47D cells assessed as inhibition of oxygen consumption at 30 uM after 5 to 10 mins by Clarke-type electrode analysis; assay type: cell-based
In short: (§2)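 For acute exposure, intact T47D cells received compound at 3, 10 or 30 μM for 5–10 min. Oxygen consumption was then measured with a Clarke-type electrode, with rotenone at 1–100 nM as control. Results are % inhibition of the untreated rate, averaged over two independent experiments with deviation from the average.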

[4] = target: Mitochondrial complex I (NADH dehydrogenase); assay: Inhibition of mitochondrial ETC complex 1 in human T47D cells assessed as inhibition of 1,10-phenanthroline-induced HIF1 activation incubated for 30 mins prior to 1,10-phenanthroline-challenge measured after 16 hrs by luciferase reporter assay; assay type: cell-based
In short: (§3)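 pHRE-luc reporter transfected T47D cells were exposed for 16 h to hypoxia (1% O2) or to chemical hypoxia (10 μM 1,10-phenanthroline) in the presence of compound. The highest concentration tested was 30 μM. Luciferase signal was expressed as % inhibition of the induced control. IC50 and 95% CI came from one representative concentration-response experiment run in triplicate. Cycloheximide at 10 μM served as control.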

[5] = target: Mitochondrial complex I (NADH dehydrogenase); assay: Inhibition of mitochondrial ETC complex 1 in human T47D cells assessed as inhibition of 1% O2-induced HIF1 activation incubated for 30 mins prior to 1% O2-challenge measured after 16 hrs by luciferase reporter assay; assay type: cell-based; in short: as §3
T47D [6] = assay: Inhibition of mitochondrial ETC complex 1 in human T47D cells assessed as inhibition of oxygen consumption after 5 to 10 mins by Clarke-type electrode analysis; assay type: cell-based; in short: as §2
T47D [7] = assay: Inhibition of mitochondrial ETC complex 1 in human digitonin-permeabalized T47D cells assessed as inhibition of malate/pyruvate-initiated respiration at 30 uM after 2 hrs by Clarke-type electrode analysis in presence of succinate; assay type: cell-based
T47D [8] = assay: Inhibition of mitochondrial ETC complex 1 in human digitonin-permeabalized T47D cells assessed as inhibition of malate/pyruvate-initiated respiration at 30 uM after 2 hrs by Clarke-type electrode analysis; assay type: cell-based
T47D [9] = assay: Inhibition of mitochondrial ETC complex 4 in human digitonin-permeabalized T47D cells assessed as inhibition of ascorbate/TMPD-initiated respiration at 30 uM after 2 hrs by Clarke-type electrode analysis in presence of antimycin A; assay type: cell-based
T47D [10] = assay: Inhibition of mitochondrial ETC complex 2 in human digitonin-permeabalized T47D cells assessed as inhibition of succinate-initiated respiration at 30 uM after 2 hrs by Clarke-type electrode analysis; assay type: cell-based
MDA-MB-231 [11] = assay: Antiproliferative activity against human MDA-MB-231 cells at 1 to 30 uM after 144 hrs by SRB assay; assay type: functional, cell-based; in short: as §1
T47D [12] = assay: Antiproliferative activity against human T47D cells at 1 to 30 uM after 144 hrs by SRB assay; assay type: functional, cell-based; in short: as §1
T47D [13] = assay: Inhibition of mitochondrial ETC complex 4 in human digitonin-permeabalized T47D cells assessed as inhibition of ascorbate/TMPD-initiated respiration at 10 uM after 2 hrs by Clarke-type electrode analysis in presence of antimycin A; assay type: cell-based
In short: (§4)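 T47D cells were pretreated for 2 h with 10 μM compound (rotenone control 0.01 μM), then detached, washed and permeabilized with digitonin. Substrates and inhibitors were added in sequence while O2 uptake was followed by Clarke electrode. Respiration was started with malate/pyruvate (complex I) or succinate (complex II). Antimycin A then blocked complex III, and TMPD/ascorbate re-initiated respiration via complex IV. Rates were normalized to the untreated control.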

T47D [14] = assay: Inhibition of mitochondrial ETC complex 2 in human digitonin-permeabalized T47D cells assessed as inhibition of succinate-initiated respiration at 10 uM after 2 hrs by Clarke-type electrode analysis; assay type: cell-based; in short: as §4
T47D [15] = assay: Inhibition of mitochondrial ETC complex 1 in human digitonin-permeabalized T47D cells assessed as inhibition of malate/pyruvate-initiated respiration at 10 uM after 2 hrs by Clarke-type electrode analysis; assay type: cell-based; in short: as §4
T47D [16] = assay: Inhibition of mitochondrial ETC complex 1 in human T47D cells assessed as inhibition of oxygen consumption at 10 uM after 2 hrs by Clarke-type electrode analysis; assay type: cell-based
In short: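 T47D cells were pretreated with 10 μM compound, or 0.01 μM rotenone, for 2 h. Cells were then detached and washed, and the oxygen consumption rate was measured with a Clarke-type electrode. Results are % inhibition relative to untreated controls.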

T47D [17] = assay: Inhibition of mitochondrial ETC complex 1 in human T47D cells assessed as inhibition of oxygen consumption at 10 uM after 10 mins by Clarke-type electrode analysis; assay type: cell-based; in short: as §2
MDA-MB-231 [18] = assay: Antiproliferative activity against human MDA-MB-231 cells at 30 uM after 48 hrs by SRB assay; assay type: functional, cell-based; in short: as §1
T47D [19] = assay: Antiproliferative activity against human T47D cells at 30 uM after 48 hrs by SRB assay; assay type: functional, cell-based; in short: as §1
T47D [20] = assay: Antiproliferative activity against human T47D cells at 10 uM after 48 hrs by SRB assay; assay type: functional, cell-based
In short: (§5)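 Cells exposed 48 h to compounds at 1, 3, 10 and 30 μM (pure compounds from 4 mM 2-propanol stocks, final solvent <0.75%). Viability read by sulforhodamine B staining. Value is % inhibition versus untreated control, [1-(OD treated/OD control)]×100. Cycloheximide 10 μM and rotenone 1 and 10 nM served as controls.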

MDA-MB-231 [21] = assay: Antiproliferative activity against human MDA-MB-231 cells at 10 uM after 48 hrs by SRB assay; assay type: functional, cell-based; in short: as §5

SMILES	Activity (T47D [1])	Activity (MDA-MB-231 [2])	inhibition (T47D [3])	IC50 [4]	IC50 [5]	inhibition (T47D [6])	other results
CCCCCCCCCCCCCCCC(=O)O[C@H](CC/C(C)=C/COc1ccc2ccc(=O)oc2c1)C(C)(C)O [R-(+)-MARMIN-6'-PALMITATE]	Active	Active	20%	> 30 µM	> 30 µM	–	–
COc1cc2ccc(=O)oc2cc1OC/C=C(\C)CCC=C(C)C	Active	Active	30%	24.2 µM	17.5 µM	Dose-dependent effect	–
CC(C)=CCOc1ccc(CCNC(=O)/C=C/c2ccccc2)cc1 [DEHYDROMARMELINE]	–	–	70%	> 30 µM	15.1 µM	–	inhibition (T47D [7]): inactive; inhibition (T47D [8]): Active; inhibition (T47D [9]): inactive; inhibition (T47D [10]): inactive
C/C(=C\COc1ccc2ccc(=O)oc2c1)CC[C@@H](O)C(C)(C)Cl	Active	Active	30%	11.1 µM	16.7 µM	Dose-dependent effect	inhibition (T47D [7]): inactive; inhibition (T47D [8]): Active; inhibition (T47D [9]): inactive; inhibition (T47D [10]): inactive
CCCCC/C=C\C/C=C\CCCCCCCC(=O)O[C@H](CC/C(C)=C/COc1ccc2ccc(=O)oc2c1)C(C)(C)O [R-(+)-MARMIN-6'-LINOLEATE]	Active	Active	25%	2.35 µM	0.92 µM	–	Activity (MDA-MB-231 [11]): Active; Activity (T47D [12]): Active; inhibition (T47D [13]): inactive; inhibition (T47D [14]): 41%; inhibition (T47D [15]): 68%; inhibition (T47D [16]): 62%; inhibition (T47D [17]): 6%
CCCCCCCC(=O)O[C@H](CC/C(C)=C/COc1ccc2ccc(=O)oc2c1)C(C)(C)O [R-(+)-MARMIN-6'-OCTANOATE]	Active	Active	30%	3.71 µM	3.08 µM	Dose-dependent effect	Activity (MDA-MB-231 [11]): Active; Activity (T47D [12]): Active; Activity (MDA-MB-231 [18]): Active; Activity (T47D [19]): Active; inhibition (T47D [13]): inactive; inhibition (T47D [16]): 39%; inhibition (T47D [17]): 28%
C=C(C)[C@H](O)CC/C(C)=C/COc1ccc2ccc(=O)oc2c1	Active	Active	30%	21.8 µM	10.4 µM	Dose-dependent effect	inhibition (T47D [13]): inactive; inhibition (T47D [14]): 16%; inhibition (T47D [15]): 16%; inhibition (T47D [16]): 31%; inhibition (T47D [17]): 27%
COC(C)(C)[C@H](O)CC/C(C)=C/COc1ccc2ccc(=O)oc2c1	Active	Active	30%	> 30 µM	19.3 µM	Dose-dependent effect	–
CC(C)=CCC/C(C)=C/COc1ccc2ccc(=O)oc2c1 [AURAPTENE]	Active	Active	30%	18.8 µM	10.2 µM	Dose-dependent effect	inhibition (T47D [7]): inactive; inhibition (T47D [8]): Active; inhibition (T47D [9]): inactive; inhibition (T47D [10]): inactive
COc1cc(C[C@H]2CO[C@H](c3ccc(O)c(OC)c3)[C@H]2COC(=O)CC(C)C)ccc1O [(+)-9'-ISOVALEROXYLARICIRESINOL]	–	–	inactive	4.9 µM	9.1 µM	–	–
CCCCCCCCCCC(=O)O[C@H](CC/C(C)=C/COc1ccc2ccc(=O)oc2c1)C(C)(C)O [R-(+)-MARMIN-6'-UNDECANOATE]	Active	Active	30%	3.67 µM	0.87 µM	Dose-dependent effect	Activity (MDA-MB-231 [11]): Active; Activity (T47D [12]): Active; Activity (MDA-MB-231 [18]): Active; Activity (T47D [19]): Active
C[C@@H]1C[C@@H]([C@H](O)CC2CC(=O)NC(=O)C2)C(=O)[C@@H](C)C1	–	–	–	–	–	–	Activity (T47D [20]): Active; Activity (MDA-MB-231 [21]): Active
C/C(=C\COc1ccc2ccc(=O)oc2c1)CC[C@@H](O)C(C)(C)O [R-(+)-MARMIN]	Active	Active	20%	> 30 µM	> 30 µM	–	–
